# Assay outcomes deposited in PubChem BioAssay by The Scripps Research Institute Molecular Screening Center.
# A selection: hits, their analogues and other compounds. The true share with any hit is near 2.3%.
# TAAR1 antagonist: human TAAR1 antagonism; Q96RJ0; CHO RD-HGA16 TAAR1, Fluo-8 calcium fluorescence, antagonist; inhibition, % at 3 µM; 1.5% of 360,000 active; AID 624466;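 active means inhibition above a per-plate cutoff, the mean inhibition of test compounds on that plate plus 3 SD, cut at about 49% in these data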;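 further: 0% = DMSO plus EC80 beta-PEA response and 100% = DMSO alone without agonist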
#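 Test system: RD-HGA16 CHO cells with stable hTAAR1 and Gα16 / Probe or stimulus: EC80 β-phenethylamine stimulus / Times: seeding 17-24 h prior, 75-min 37 °C, 30-min RT dye loading / Detection: Fluo-8 calcium-sensitive fluorescence / Read-out basis: % inhibition scaled between DMSO and EC80 PEA controls / Repeats: singlicate, one well per test compound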
# OXTR agonist: human OXTR agonism; P30559; CHO-OTR cells, Fluo-8 calcium fluorescence; normalized: DMSO 0%, oxytocin 100%; activation, % at 3 µM; 0.32% of 320,000 active; AID 2435;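 active means activation above the mean of all tested compounds plus 3 SD, cutoff set per screening run, cut at about 20% in these data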;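 further: peak over basal fluorescence ratio from a 100 s FLIPR kinetic read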
# TAAR1 agonist: human TAAR1 agonism. Q96RJ0. CHO RD-HGA16 TAAR1, Fluo-8 calcium fluorescence; vehicle wells 0%, saturating PEA agonist 100%. activation, % at 3 µM. 0.99% of 360,000 active. AID 624467;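 active means activation above the mean activation of all test compounds in the run plus 3 SD, cut at about 38% in these data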
#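 Assay system: CHO-derived RD-HGA16 cells with stable Gα16 and human TAAR1; timing: 17-24 h seeding, 75 min 37 °C dye, 30 min RT; read-out: % activation from peak over basal fluorescence ratio, DMSO-to-PEA scaled; measured by: kinetic Fluo-8 calcium fluorescence; benchmarks: low control DMSO, high control PEA (EC100); doses: 3 µM single concentration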
# V1aR counter: counter-screen for oxytocin receptor agonists: human V1a receptor agonists | P37288 | CHO-V1R cells, Fluo-8 calcium fluorescence, agonist mode; 0% DMSO, 100% 3 nM vasopressin | activation, % at 3 µM | 0.25% of 320,000 active;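 active means activation above the mean activation of all tested compounds plus 3 SD, per screening run, cut at about 20% in these data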;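 further: signal is peak over basal fluorescence ratio across a 100 second FLIPR read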
# Target sequence (P37288 whole entry, looked up): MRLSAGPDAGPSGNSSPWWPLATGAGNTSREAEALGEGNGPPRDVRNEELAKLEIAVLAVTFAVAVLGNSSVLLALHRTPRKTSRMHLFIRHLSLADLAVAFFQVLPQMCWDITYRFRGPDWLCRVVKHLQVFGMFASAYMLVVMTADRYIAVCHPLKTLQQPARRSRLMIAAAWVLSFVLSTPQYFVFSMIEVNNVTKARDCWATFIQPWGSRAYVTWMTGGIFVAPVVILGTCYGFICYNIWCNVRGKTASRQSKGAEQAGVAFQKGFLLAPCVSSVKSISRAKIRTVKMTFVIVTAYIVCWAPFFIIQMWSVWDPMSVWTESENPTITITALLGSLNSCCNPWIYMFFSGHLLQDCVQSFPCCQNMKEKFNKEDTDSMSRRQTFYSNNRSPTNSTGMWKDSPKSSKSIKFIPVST
# OXTR potentiate: potentiates the human oxytocin receptor response | 0.061% of 320,000 active | CHO-OTR cells, Fluo-8 calcium fluorescence, potentiator mode; 0% = oxytocin EC15, 100% = EC100 | activation, % at 3 µM;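 active means activation above that plate's cutoff, the mean activation of tested compounds plus 3 SD, cut at about 6.6% in these data, passing the limit was not always enough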;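 further: 100% uses oxytocin at 75 nM as the full agonist control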
#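 Dosing: Single dose, 3.0 µM nominal final compound concentration | Material: Human OTR in CHO cells | Technique: Kinetic Fluo-8 calcium fluorescence | Benchmarks: EC15 oxytocin alone as 0%, 75 nM oxytocin as 100% | Probe or stimulus: Oxytocin at about EC15, sub-maximal agonist stimulus | Incubation: Compound 6 min at room temperature before oxytocin, 100 s read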
# The depositor's hits bear a star; · = not tested or not shown; + = active, no number.
SMILES,TAAR1 antagonist,OXTR agonist,TAAR1 agonist,V1aR counter,OXTR potentiate
COc1ccccc1CNC(=O)c1cc(-c2ccccc2C)nn1CC1CC(c2cccnc2)=NO1 (stereo not drawn),37.3,-1.1,14.0,0.0,-5.4
COc1ccc(NC(=O)c2ccc(-c3c(C)noc3C)c3ccoc23)cc1,33.1,·,0.3,·,·
CCOC(=O)C1=CCN(S(=O)(=O)c2cccc(Cl)c2)C1c1ccc(F)cc1 (stereo not drawn),19.5,·,1.9,·,·
Cn1nc(N)c2c(-c3ccc(Cl)cc3)c(C#N)c(N)nc21,-0.6,1.1,0.2,1.2,-3.6
O=C(Nc1cccnc1)c1ccc(CSc2ccc(Cl)cc2)o1,45.8,·,5.7,·,·
N#C/C(=C/c1ccc(-c2ccc(S(N)(=O)=O)cc2)o1)c1nc2ccccc2s1,25.4,37.9*,20.0,50.7*,-9.6
Cc1ccc(C(=O)NC(=S)Nc2cc(C(F)(F)F)ccc2Cl)cc1,21.9,0.2,6.6,0.5,-4.5
COc1cc(/C=C/c2nc(N)nc(-c3ccccc3O)n2)cc(OC)c1OC,47.2,0.4,8.7,-0.7,-10.9
Cc1cccc(OCCSc2nc3c([nH]2)c(=N)ncn3Cc2ccccc2)c1,55.5*,0.3,19.3,3.1,-9.0
CCn1c(=NC(=O)c2ccc(N3C(=O)CCC3=O)cc2)sc2c(OC)ccc(OC)c21,46.6,-0.1,0.3,1.7,1.3
Cc1ccc(Oc2cnc3ccccc3n2)cc1,-9.1,-1.1,23.9,-0.1,-6.7
O=C(Nc1cccs1)Nc1ccc(F)cc1F,-10.1,3.4,39.3*,4.5,-13.2
O=C1N/C(=N\S(=O)(=O)c2ccccc2)S/C1=C\c1cc([N+](=O)[O-])ccc1O,53.6*,25.4*,36.8,20.4*,-16.8
COc1cc(CCN(C(=O)c2cc3ccccc3[nH]2)C(C)c2nc3ccccc3[nH]2)cc(OC)c1 (stereo not drawn),64.7*,·,2.1,·,·
O=C1N/C(=N\S(=O)(=O)Cc2ccccc2)S/C1=C/c1cc([N+](=O)[O-])ccc1O,72.2*,43.1*,57.4*,62.6*,-13.5
COc1ccc(C2(c3ccc(OC)cc3)NC(=O)N(CC(=O)NCC(C)c3ccccc3)C2=O)cc1 (stereo not drawn),56.7*,0.3,22.2,2.9,-7.4
CC(=O)c1cccc(NC(=O)COC(=O)c2cccc(N3C(=O)c4ccccc4C3=O)c2)c1,48.9*,2.4,18.2,3.7,-13.1
Cc1cc(C)nc(Nc2nc(C(N)Cc3ccc(C(F)(F)F)cc3)cs2)n1 (stereo not drawn),35.2,·,47.0*,·,·
COc1ccc(N(C)S(=O)(=O)c2cccc(C(=O)OCC(=O)N3CC(C)CC(C)C3)c2)cc1 (stereo not drawn),54.4*,6.0,9.2,7.8,-10.1
COc1cc(/C=C(\C#N)c2nc3ccccc3n2C)cc(OC)c1O,12.9,25.7*,13.1,28.6*,-5.1
C[C@H](CO)N1C[C@H](C)[C@H](CN(C)C(=O)Nc2ccccc2)OCc2cnnn2CCCC1=O,-20.6,·,2.3,·,·
COc1ccc(NC(=O)N(C)C[C@H]2Oc3ncc(Br)cc3C(=O)N([C@H](C)CO)C[C@@H]2C)cc1,3.4,·,0.2,·,·
COc1cc(/C=N/NC(=O)c2cccc(NC(=O)c3ccccc3Cl)c2)ccc1O,52.6*,0.6,14.9,-0.3,-17.9
CC(=O)n1cc([C@@H]2C=C(C(=O)N3CCN(C)CC3)O[C@H](OCc3ccc(CO)cc3)C2)c2ccccc21,14.4,2.2,11.1,1.5,-1.5
NS(=O)(=O)c1ccc(CCNC(=O)c2ccc(NS(=O)(=O)c3ccc4[nH]c(=O)[nH]c4c3)cc2)cc1,-3.1,0.9,0.6,0.3,2.3
SMILES,TAAR1 antagonist,OXTR agonist,TAAR1 agonist,V1aR counter,OXTR potentiate
O=C(Nc1nc(OCC(F)(F)F)cnc1/C=C\c1ccccc1)c1ccsc1,56.7*,·,1.2,·,·
Cc1cc(OCC(=O)Nc2ccc(N3CCCC3)cc2)cc(C)c1Cl,-6.9,-0.3,-1.0,-0.4,-6.0
O=C(Nc1ccc2c(c1)OCCO2)C(C1CC1)n1c(=O)c(-c2ccccc2)nc2ccccc21 (stereo not drawn),-22.1,·,-0.1,·,·
CSc1ccc(Cn2c(C)c(C(=O)NCc3ccc(Cl)c(Cl)c3)sc2=O)cc1,19.3,·,0.9,·,·
Cc1c(C(=O)NC(=S)Nc2ccc(NC(=O)c3cccs3)cc2)cccc1[N+](=O)[O-],67.7*,4.6,9.4,4.0,-18.1
CC(=O)Nc1cccc(C(=O)N/N=C/c2ccccc2F)c1,10.0,0.7,4.6,0.3,-9.2
O=C(CNC(=O)c1[nH]cnc1C(=O)N[C@@H](Cc1ccccc1)C(=O)OCc1ccccc1)OCc1ccccc1,63.9*,0.9,11.9,0.6,-8.4
COc1ccc(NC(=O)c2ccccc2SCc2ccccc2)cc1,11.4,·,1.4,·,·
COc1ccc(N(C)S(=O)(=O)c2cccc(C(=O)Nc3nc(C)cs3)c2)cc1,36.9,2.4,14.2,4.6,-7.7
O=C(CCCc1c[nH]c2ccccc12)Nc1ccc(S(=O)(=O)Nc2ncccn2)cc1,5.8,-0.3,-0.7,0.5,-3.6
CCc1cccc(NC(=O)C2CCN(c3ncnc4sc(C)c(C)c34)CC2)c1,53.0*,-0.7,8.8,0.6,-9.4
COc1cc(/C=C2/S/C(=N/S(=O)(=O)c3ccccc3)NC2=O)c([N+](=O)[O-])cc1OC,-4.3,-0.7,-0.3,-0.3,-12.6
Cc1cccc(OCC(=O)NNc2c3ccccc3nc3ccccc23)c1,60.5*,0.9,16.1,3.5,-11.7
N#C/C(=C/c1ccc(-c2ccccc2)o1)c1nc(-c2cccs2)cs1,55.0*,15.7,34.0,10.3,-4.5
NC(Cc1ccccc1)c1csc(Nc2ccc(C(F)(F)F)cn2)n1 (stereo not drawn),20.1,·,41.3*,·,·
Cc1nn(-c2ccccc2)c(N2CCCC2)c1/C=N/NC(=O)c1ccccc1O,18.7,-1.9,8.3,0.5,-8.9
c1ccc(COc2ccc(-c3cc4nc(NCCCn5ccnc5)ccn4n3)cc2)cc1,53.0*,·,14.7,·,·
O=C(Nc1ccccc1)Nc1ccc2nnsc2c1,3.0,12.6,30.4,15.3,-18.1
CC(C)(C)c1cc(O)c(C(C)(C)C)cc1O,·,71.1*,·,48.5*,-25.9
COc1ccc(OC)c(CCNC(=O)c2cccc(NC(=O)C3=C(C)OCCS3)c2)c1,57.0*,2.0,9.8,3.6,-7.0
COc1ccc(OC)c(/C=N/Nc2cc(C)nc(N3CCOCC3)n2)c1,19.4,-2.4,2.7,-1.0,-4.2
Cc1ccc(S(=O)(=O)N2C[C@H]3C(=O)C[C@@H](c4cccc(Cl)c4)N(S(=O)(=O)c4ccc(C)cc4)[C@H]3C[C@H]2c2ccccc2)cc1,-6.3,·,-0.4,·,·
COC(=O)C1=C(C)N(Cc2ccc(F)cc2)C(=S)NC1c1ccc(F)cc1 (stereo not drawn),34.7,·,-2.4,·,·
O=Cc1cscc1[B-](F)(F)F,-3.1,·,-0.1,·,·
CC(=O)Nc1cccc(NC(=O)c2ccc3c(c2)CCN3S(=O)(=O)c2ccccc2)c1,49.8*,2.1,5.0,8.3,-3.2
